Sampled rows, rich in hits. Any-hit rate of the full collection: about 3.9%.
XBP1 UPR activ: adaptive UPR (XBP1) activation; CHO-XBP1 luciferase reporter, IRE1-XBP1 UPR activation, luminescence; percent of tunicamycin response, DMSO as zero; activation, % at 20 µM; 330,000 tested, 0.33% active; AID 463104;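 active = versus positive control, 20 µM dose yields 30% or more activation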;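 also: 100% = tunicamycin at 10 µg/mL and 0% = DMSO only wells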
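incubation = overnight seeding at 37 °C, 6 h compound treatment at 37 °C | assay system = CHO-XBP1 cells stably carrying IRE1-XBP1-driven luciferase reporter | input = 1000 cells per well | detection = luciferase luminescence | dosing = single point, 20 µM final compound, 1% DMSO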
CHOP UPR activ: activators of apoptotic arm of unfolded protein response (CHOP); CHO-CHOP luciferase reporter, UPR activation, luminescence; percent of tunicamycin response over DMSO baseline; activation, % at 10 µM; 330,000 tested, 0.34% active; AID 449763;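 active = at 10 µM dose, activation of 40% or more, normalized to positive control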;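 also: 100% = tunicamycin at 10 µg/mL and 0% = DMSO alone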
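measured by = luciferase luminescence | assay system = CHO-CHOP cells, stable luciferase reporter of PERK-eIF2a-CHOP signalling | amount = 500 reporter cells seeded per well | timing = 6 h compound exposure at 37 °C after overnight seeding | controls = positive tunicamycin 10 µg/mL, negative DMSO alone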
Gli-Sufu block: Gli-Sufu pathway antagonism; AID 588413; inhibition, % at 5 µM; Sufu-KO-LIGHT fibroblasts, Gli luciferase reporter luminescence; 340,000 tested, 0.74% active;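 active = inhibition above about 55%, limit read from the data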;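 also: 0% = DMSO-treated cells and 100% = wells with medium but no cells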
CHOP inhibitor: blocks CHOP induction under ER stress. 220,000 tested, 3.8% active. inhibition, % at 10 µM. AID 2732. CHO-K1 CHOP-promoter luciferase, tunicamycin-induced, 15-18 h;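 active = compounds that reduced the stress-induced luciferase reporter signal by more than about 70% of percent inhibition, limit read from the data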;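 also: 0% = tunicamycin plus vehicle and 100% = wells without tunicamycin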
697 NFkB inh: lowers PMA/ionomycin-induced NF-kB signal in 697 B cells; 697 B-cell NF-kB luciferase reporter, 16 h; inhibition, % at 4 µM; AID 435022; 330,000 tested, 0.33% active; in the data active = inhibition above about 35%
Jurkat NFkB inh: inhibitors of the PMA/ionomycin-induced NF-kB reporter in Jurkat cells | AID 435003 | inhibition, % at 4 µM | 330,000 tested, 0.53% active | PMA/ionomycin-induced NF-kB luciferase reporter, luminescence; in the data active = inhibition above about 50%
The depositor's hits bear a star; / = no result given.

SMILES | XBP1 UPR activ | CHOP UPR activ | Gli-Sufu block | CHOP inhibitor | 697 NFkB inh | Jurkat NFkB inh
CCn1c(Cl)c(C=O)s/c1=N\S(=O)(=O)c1ccccc1 | -7 | -11 | 2 | 105* | -81 | 5
CCCCCN(C(=O)CCC(=O)OCC(=O)N(C)Cc1ccccc1C)c1c(N)n(CCCC)c(=O)[nH]c1=O | 2 | 0 | -1 | / | -6 | 9
Cc1ccc(C(=O)Nc2nc(C(C)(C)C)cs2)s1 | 12 | 3 | -90 | 77* | -135 | -103
CCc1ccc(-c2cc(C(=O)N/N=C/c3ccco3)[nH]n2)cc1 | 6 | 1 | -17 | -33 | -45 | -7
O=c1cc2c(nn1Cc1cccc(Cl)c1)-c1ccccc1CC2 | 2 | 2 | -6 | 95* | 5 | -1
CCOC(=O)[C@@H]1[C@H]2COc3cc(OC)ccc3[C@@H]2N2C(=O)N(c3ccc(F)cc3)C(=O)[C@]12C | 2 | -1 | -7 | / | -12 | 4
O=[N+]([O-])c1ccc(N2CCCCC2)s1 | -2 | 0 | -4 | 29 | -33 | -12
COC(=O)c1cc2sccc2n1CC(=O)Nc1cccc(SC)c1 | -2 | 2 | -12 | 85* | 10 | 10
O=C(Nc1ccc2c(c1)OCO2)c1ccc([N+](=O)[O-])cc1[N+](=O)[O-] | -1 | 2 | -24 | / | -4 | -34
COc1cccc(-c2cc(C(F)(F)F)nc(N3CCOCC3)n2)c1 | -1 | 1 | -1 | 74* | 8 | 0
Cc1[nH]oc(=O)c1N=Nc1ccc2[nH]c(=O)[nH]c2c1 | -3 | -1 | 1 | / | 2 | 9
COC(=O)N=Nc1c(O)n(Cc2ccccc2)c2ccccc12 | 0 | 2 | -1 | 7 | 3 | 8
Cc1nn(Cc2ccc(Cl)c(Cl)c2)c(C)c1NC(=O)c1cc(CC(C)C)on1 | 1 | 6 | 23 | 93* | -9 | 13
CCOc1ccc(NC(=S)Nc2ccc(C)c([N+](=O)[O-])c2)cc1 | -2 | 0 | 5 | 70* | -20 | -13
CN(C)C(=O)Cn1cnc2c(cnn2-c2ccccc2Cl)c1=O | -1 | 1 | 2 | 89* | 19 | -10
O=C(c1ccc(CS(=O)c2ccccc2Cl)o1)N1CCN(c2ccccc2)CC1 (centres undefined) | 2 | 2 | 20 | / | -22 | 45
COc1ccc(NC(=O)CN2C(=O)NC3(CCCC3)C2=O)cc1Cl | -4 | 0 | 2 | / | 4 | -1
Cn1nccc1C(=O)N/N=C/c1c(O)ccc2ccccc12 | 1 | 2 | 85* | / | -3 | 45
CCNc1oc(-c2cccc3ccccc23)nc1C#N | 3 | 4 | 3 | -3 | -19 | -26
CC(C)Cc1nnc(NC(=O)Nc2ccccc2)s1 | 1 | 2 | -50 | 70* | -104 | -82
CCN(CCCNC(=O)CN1C(=O)COc2ccccc21)c1cccc(C)c1 | -5 | 0 | 4 | 86* | 16 | 9
O=C1OC(c2ccccc2)Cc2cc(C(=O)N3CCN(c4ccc(F)cc4)CC3)ccc21 (centres undefined) | -1 | 3 | -2 | / | -11 | 9
OC(CN1CCN(c2ccccc2)CC1)Cn1c2ccccc2c2ccccc21 (centres undefined) | -3 | 1 | 8 | 80* | -25 | -11
COc1ccc2nc(NC(=O)CC3Oc4ccccc4NC3=O)sc2c1 (centres undefined) | -3 | 1 | -4 | 75* | 17 | 0
CCCOc1ccc(Cn2c(=O)oc3ccc(C)cc32)cc1 | -3 | 1 | 9 | / | -3 | 7
COc1ccc(-c2c[n+]3c(n2-c2ccccc2)SCC3)cc1OC | -3 | -1 | -3 | -8 | 8 | 14
C=CCn1c(SCCCc2ccccc2)nc2c1c(=O)[nH]c(=O)n2C | 9 | 0 | 9 | 77* | -36 | 3
CCc1ccc(NC(=O)CSc2nc3n[nH]c(C)c3c(=N)n2-c2cccc(OC)c2)cc1 | 14 | 11 | 2 | 45 | 4 | 20

Source: PubChem (several laboratories)
